{"source": "ChEMBL document CHEMBL1944548", "about": "“Discovery of kinase spectrum selective macrocycle (16E)-14-methyl-20-oxa-5,7,14,26-tetraazatetracyclo[19.3.1.1(2,6).1(8,12)]heptacosa-1(25),2(26),3,5,8(27),9,11,16,21,23-decaene (SB1317/TG02), a potent inhibitor of cyclin dependent kinases (CDKs), Janus kinase 2 (JAK2), and fms-like tyrosine …” (J Med Chem, 2012)", "key": {"[1]": {"assay": "Solubility of the compound in PBS buffer at 250 uM at pH 7 by UV spectrophotometry", "format": "physicochemical"}, "[2]": {"assay": "Terminal half life in BALB/c mouse at 75 mg/kg, po by LC-MS/MS analysis", "format": "ADME, organism-based", "set-up": "dose 75 mg/kg, route oral", "details": "in vivo, read-out: beta t1/2 (converted)", "how_it_was_run": "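Male BALB/c mice, ~10−12 weeks, 17−22 g. Given 75 mg/kg by oral gavage as a suspension in 0.5% methylcellulose/0.1% Tween 80. Serial blood taken by cardiac puncture over 0−24 h into K3EDTA; plasma stored at −70 °C. Analysis by LC−MS/MS, parameters by noncompartmental methods.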"}, "COLO 205": {"tested_on": "COLO 205", "assay": "Antiproliferative activity against human COLO205 cells after 48 hrs", "format": "functional, cell-based", "details": "COLO 205, 48 h"}, "[3]": {"target": "Cyclin-dependent kinase 2 (Homo sapiens) (UniProt P24941)", "assay": "Inhibition of CDK2 in human HCT116 cells assessed as Rb phosphorylation at 40 nM after 24 hrs by Western blot analysis", "format": "cell-based", "details": "HCT-116", "how_it_was_run": "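HCT-116 cells (2 × 10^5 in McCoy's medium with 2 mM L-glutamine and 10% FBS) seeded 16−24 h before dosing. Each dish exposed to one compound concentration or DMSO for 24 h. Lysis in modified RIPA buffer; protein by Bradford. 30 μg lysate run on 10% SDS−PAGE, blotted to PVDF, probed for phospho-Rb and β-actin. ECL detection.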"}, "[4]": {"assay": "Volume of distribution at steady state in BALB/c mouse at 5 mg/kg, iv by LC-MS/MS analysis", "format": "ADME, organism-based", "set-up": "dose 5 mg/kg, route intravenous", "details": "in vivo, read-out: Vdss"}, "[5]": {"target": "Tyrosine-protein kinase JAK2 (Homo sapiens, UniProt O60674)", "sequence (O60674 whole entry)": "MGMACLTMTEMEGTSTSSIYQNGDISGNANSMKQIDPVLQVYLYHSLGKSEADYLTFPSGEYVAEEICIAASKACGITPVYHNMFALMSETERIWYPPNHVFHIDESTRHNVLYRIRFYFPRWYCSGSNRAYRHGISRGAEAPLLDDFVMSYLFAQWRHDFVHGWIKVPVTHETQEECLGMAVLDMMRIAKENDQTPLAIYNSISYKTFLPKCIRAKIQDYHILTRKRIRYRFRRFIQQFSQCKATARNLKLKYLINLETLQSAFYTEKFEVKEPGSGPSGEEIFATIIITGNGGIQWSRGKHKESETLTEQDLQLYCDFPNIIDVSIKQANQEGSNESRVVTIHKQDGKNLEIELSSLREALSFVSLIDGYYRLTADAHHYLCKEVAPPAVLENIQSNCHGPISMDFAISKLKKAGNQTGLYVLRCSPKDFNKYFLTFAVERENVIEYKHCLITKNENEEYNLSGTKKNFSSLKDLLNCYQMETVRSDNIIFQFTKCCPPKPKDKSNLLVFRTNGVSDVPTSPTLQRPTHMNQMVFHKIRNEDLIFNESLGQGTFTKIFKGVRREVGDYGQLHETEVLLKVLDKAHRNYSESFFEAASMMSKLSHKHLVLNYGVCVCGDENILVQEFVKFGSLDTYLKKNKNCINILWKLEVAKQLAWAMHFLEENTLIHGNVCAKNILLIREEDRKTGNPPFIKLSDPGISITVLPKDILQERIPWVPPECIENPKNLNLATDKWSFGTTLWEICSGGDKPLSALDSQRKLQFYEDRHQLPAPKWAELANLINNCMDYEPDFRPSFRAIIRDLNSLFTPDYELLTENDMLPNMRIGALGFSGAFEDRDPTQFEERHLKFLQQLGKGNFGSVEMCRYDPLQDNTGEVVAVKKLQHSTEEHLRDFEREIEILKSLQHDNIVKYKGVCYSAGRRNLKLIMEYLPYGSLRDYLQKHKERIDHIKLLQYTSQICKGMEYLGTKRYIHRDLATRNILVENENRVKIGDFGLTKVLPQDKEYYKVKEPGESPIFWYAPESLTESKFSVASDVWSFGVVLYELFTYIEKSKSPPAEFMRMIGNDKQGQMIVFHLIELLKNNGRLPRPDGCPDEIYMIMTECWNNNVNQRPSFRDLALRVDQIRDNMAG", "assay": "Inhibition of recombinant JAK2 using poly(Glu,Ala,Tyr) as substrate after 2 hrs by luminescence assay"}, "Ramos [6]": {"tested_on": "Ramos", "assay": "Antitumor activity against human Ramos cells xenografted in po/ip dosed BALB/c nude mouse assessed as tumor growth inhibition", "format": "functional, organism-based", "how_it_was_run": "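Female BALB/c nude mice implanted sc in right flank with 7 × 10^6 Ramos cells; dosing began 12 days after inoculation at about 200 mm3, n = 8–10/group. Arms: 75 mg/kg po q.d. 2 days on/5 off in MC/Tween, or 15 mg/kg ip q.d.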"}, "[7]": {"assay": "Terminal half life in BALB/c mouse at 5 mg/kg, iv by LC-MS/MS analysis", "format": "ADME, organism-based", "set-up": "dose 5 mg/kg, route intravenous", "details": "in vivo, read-out: beta t1/2 (converted)"}, "HL-60": {"tested_on": "HL-60", "assay": "Antiproliferative activity against human HL60 cells after 48 hrs", "format": "functional, cell-based", "details": "HL-60, 48 h"}, "[8]": {"assay": "Half life in mouse liver microsomes at 5 uM by LC-MS/MS analysis", "format": "ADME, Microsome", "how_it_was_run": "(§1)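 5 μM with mouse, rat, dog or human liver microsomes (~0.87 mg/mL), 50 mM potassium phosphate pH 7.4, NADPH regeneration system, 37 °C.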"}, "[9]": {"assay": "Oral bioavailability in Wistar rat at 10 mg/kg by LC-MS/MS analysis", "details": "in vivo"}, "Cytochrome P450 2C19": {"target": "Cytochrome P450 2C19 (Homo sapiens, UniProt P33261)", "sequence (P33261 whole entry)": "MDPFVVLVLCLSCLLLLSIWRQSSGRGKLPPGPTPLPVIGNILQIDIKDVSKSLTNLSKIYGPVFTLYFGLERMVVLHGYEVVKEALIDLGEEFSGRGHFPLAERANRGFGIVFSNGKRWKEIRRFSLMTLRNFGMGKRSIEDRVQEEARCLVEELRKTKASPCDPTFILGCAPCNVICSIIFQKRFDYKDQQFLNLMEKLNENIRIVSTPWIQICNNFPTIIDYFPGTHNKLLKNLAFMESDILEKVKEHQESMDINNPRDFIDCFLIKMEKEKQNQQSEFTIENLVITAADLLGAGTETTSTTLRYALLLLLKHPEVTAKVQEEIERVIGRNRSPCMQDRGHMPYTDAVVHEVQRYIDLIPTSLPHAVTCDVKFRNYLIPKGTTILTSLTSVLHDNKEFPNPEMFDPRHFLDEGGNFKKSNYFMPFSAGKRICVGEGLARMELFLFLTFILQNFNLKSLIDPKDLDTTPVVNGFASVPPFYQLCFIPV", "assay": "Inhibition of CYP2C19 in human liver microsomes using mephenytoin as substrate after 60 mins by LC-MS/MS analysis", "format": "ADME, Microsome", "how_it_was_run": "(§2)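 Human liver microsomes (0.5 mg/mL for CYP2C19, 1 mg/mL for CYP2C9), NADPH 1 mM, test at 0.05−25 μM (DMSO 0.35% final), 37 °C; probes mephenytoin 25 μM (CYP2C19) and tolbutamide 120 μM (CYP2C9), 60 min each. IC50 from decrease in metabolite formation vs vehicle.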"}, "Cytochrome P450 1A2": {"target": "T1, Cytochrome P450 1A2 (Homo sapiens, UniProt P05177)", "T1 sequence (P05177 whole entry)": "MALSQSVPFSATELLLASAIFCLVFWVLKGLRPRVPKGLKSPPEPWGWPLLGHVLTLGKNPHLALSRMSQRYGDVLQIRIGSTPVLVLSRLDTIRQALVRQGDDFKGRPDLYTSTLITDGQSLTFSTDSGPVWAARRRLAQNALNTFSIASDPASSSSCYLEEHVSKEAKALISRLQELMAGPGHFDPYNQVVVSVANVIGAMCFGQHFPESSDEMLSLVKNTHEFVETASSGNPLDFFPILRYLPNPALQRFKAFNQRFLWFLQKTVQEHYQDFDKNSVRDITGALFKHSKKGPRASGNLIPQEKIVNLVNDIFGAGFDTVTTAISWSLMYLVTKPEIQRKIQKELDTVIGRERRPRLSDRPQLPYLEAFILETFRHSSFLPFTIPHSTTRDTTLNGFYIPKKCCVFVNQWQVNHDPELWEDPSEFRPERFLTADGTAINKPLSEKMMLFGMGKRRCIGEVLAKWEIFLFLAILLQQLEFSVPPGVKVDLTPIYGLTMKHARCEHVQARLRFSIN", "assay": "Inhibition of CYP1A2 in human liver microsomes using ethoxyresorufin as substrate after 5 mins by LC-MS/MS analysis", "format": "ADME, Microsome", "how_it_was_run": "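Human liver microsomes with 1 mM NADPH at 37 °C. Test concentrations 0.05, 0.25, 0.5, 2.5, 5 and 25 μM; final DMSO 0.35%. CYP1A: 0.25 mg/mL microsomes, ethoxyresorufin 0.5 μM, 5 min. CYP2D6: 0.5 mg/mL microsomes, dextromethorphan 5 μM, 30 min. IC50 from the fall in metabolite formation versus vehicle control. Selective inhibitors served as positive controls.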"}, "HCT-116": {"tested_on": "HCT-116", "assay": "Antiproliferative activity against human HCT116 cells after 48 hrs", "format": "functional, cell-based", "details": "HCT-116, 48 h"}, "Ramos [10]": {"tested_on": "Ramos", "assay": "Antitumor activity against human Ramos cells xenografted in BALB/c nude mouse assessed as tumor growth inhibition at 75 mg/kg, po qd on a 2 days on and 5 days off schedule for 15 days", "format": "functional", "details": "read-out: GI"}, "[11]": {"assay": "Clearance in BALB/c mouse at 5 mg/kg, iv by LC-MS/MS analysis", "format": "ADME, organism-based", "set-up": "dose 5 mg/kg, route intravenous", "details": "in vivo"}, "[12]": {"assay": "AUC (0 to infinity) in BALB/c mouse at 75 mg/kg, po by LC-MS/MS analysis", "format": "ADME, organism-based", "set-up": "time infinity, dose 75 mg/kg, route oral", "details": "plasma", "how_it_was_run": "(§3)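 Male BALB/c mice (~10−12 weeks, 17−22 g) gavaged with 75 mg/kg as a suspension in 0.5% methylcellulose/0.1% Tween 80. Serial blood by cardiac puncture over 0−24 h into K3EDTA, plasma stored at −70 °C, LC−MS/MS; parameters by noncompartmental analysis.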"}, "[13]": {"assay": "Tmax in BALB/c mouse at 75 mg/kg, po by LC-MS/MS analysis", "format": "ADME, organism-based", "set-up": "dose 75 mg/kg, route oral", "details": "in vivo", "how_it_was_run": "as §3"}, "[14]": {"assay": "Half life in human liver microsomes at 5 uM by LC-MS/MS analysis", "format": "ADME, Microsome", "how_it_was_run": "as §1"}, "[15]": {"assay": "Oral bioavailability in BALB/c mouse at 75 mg/kg by LC-MS/MS analysis", "format": "ADME, organism-based", "details": "in vivo", "how_it_was_run": "as §3"}, "Cytochrome P450 2C9": {"target": "Cytochrome P450 2C9 (Homo sapiens, UniProt P11712)", "sequence (P11712 whole entry)": "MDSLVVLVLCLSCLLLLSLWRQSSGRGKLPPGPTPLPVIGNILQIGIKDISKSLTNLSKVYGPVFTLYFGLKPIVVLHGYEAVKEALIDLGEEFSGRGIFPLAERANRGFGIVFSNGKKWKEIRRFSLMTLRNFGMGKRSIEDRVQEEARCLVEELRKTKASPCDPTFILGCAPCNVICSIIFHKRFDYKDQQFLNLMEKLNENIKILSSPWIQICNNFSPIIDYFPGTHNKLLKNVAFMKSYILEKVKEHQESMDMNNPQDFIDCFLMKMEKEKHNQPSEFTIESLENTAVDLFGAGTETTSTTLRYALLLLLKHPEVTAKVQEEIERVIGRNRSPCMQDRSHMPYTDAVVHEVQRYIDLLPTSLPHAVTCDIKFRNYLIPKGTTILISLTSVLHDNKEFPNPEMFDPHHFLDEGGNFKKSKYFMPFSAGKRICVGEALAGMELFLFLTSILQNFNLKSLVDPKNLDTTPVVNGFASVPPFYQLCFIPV", "assay": "Inhibition of CYP2C9 in human liver microsomes using Tolbutamide as substrate after 60 mins by LC-MS/MS analysis", "format": "ADME, Microsome", "how_it_was_run": "as §2"}, "[16]": {"assay": "AUC (0 to infinity) in BALB/c mouse at 5 mg/kg, iv by LC-MS/MS analysis", "format": "ADME, organism-based", "set-up": "time infinity, dose 5 mg/kg, route intravenous", "details": "plasma"}}, "note": "Activity calls are given as the source filed them. The calls are words filed in the database; no cut-off is given here.", "data": [{"molecule": "CN1C/C=C/CCOc2cccc(c2)-c2ccnc(n2)Nc2cccc(c2)C1", "note": "[ZOTIRACICLIB]", "values": [{"measurement": "solubility at 250 µM", "setting": "[1]", "result": 71.8, "unit": "µg/mL"}, {"measurement": "half-life", "setting": "[2]", "result": 366, "unit": "min"}, {"measurement": "IC50", "setting": "COLO 205", "result": 72, "unit": "nM"}, {"measurement": "inhibition", "setting": "[3]", "result": "Active"}, {"measurement": "Vd", "setting": "[4]", "result": 23, "unit": "L/kg"}, {"measurement": "IC50", "setting": "[5]", "result": 73, "unit": "nM"}, {"measurement": "growth inhibition (GI)", "setting": "Ramos [6]", "result": "Dose-dependent effect"}, {"measurement": "half-life", "setting": "[7]", "result": 276, "unit": "min"}, {"measurement": "IC50", "setting": "HL-60", "result": 59, "unit": "nM"}, {"measurement": "half-life at 5 µM", "setting": "[8]", "result": 12, "unit": "min"}, {"measurement": "bioavailability", "setting": "[9]", "result": 4, "unit": "%"}, {"measurement": "IC50", "setting": "Cytochrome P450 2C19", "result": "> 25000", "unit": "nM"}, {"measurement": "IC50", "setting": "Cytochrome P450 1A2", "result": "> 25000", "unit": "nM"}, {"measurement": "IC50", "setting": "HCT-116", "result": 79, "unit": "nM"}, {"measurement": "inhibition in vivo at 75 mg/kg", "setting": "Ramos [10]", "result": 42, "unit": "%"}, {"measurement": "clearance", "setting": "[11]", "result": 110, "unit": "mL/min/kg"}, {"measurement": "AUC(0-inf)", "setting": "[12]", "result": 2520, "unit": "ng·h/mL"}, {"measurement": "Tmax", "setting": "[13]", "result": 30, "unit": "min"}, {"measurement": "half-life at 5 µM", "setting": "[14]", "result": 45, "unit": "min"}, {"measurement": "bioavailability", "setting": "[15]", "result": 24, "unit": "%"}, {"measurement": "IC50", "setting": "Cytochrome P450 2C9", "result": "> 25000", "unit": "nM"}, {"measurement": "AUC(0-inf)", "setting": "[16]", "result": 752, "unit": "ng·h/mL"}]}]}
